Laboratory results reported in ChEMBL document CHEMBL1157766, “Neolignans and glycosides from the stem bark of Illicium difengpi” (J Nat Prod, 2010).
Activity calls are given as the source filed them. The rule behind the calls is not given here.

Tests used:
[1] = Antiinflammatory activity in rat PMNC assessed as inhibition of platelet activating factor-induced beta-glucuronidase release preincubated for 15 mins at 37 degC; assay type: functional
How it was run: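 Rat polymorphonuclear leukocytes (2.5 × 10^6 cells/mL) preincubated with sample (diluted from 0.1 M DMSO stock to 10^-3 M) at 37 °C for 15 min. Cytochalasin B added for 5 min, then PAF for 5 min, stopped on ice. Supernatant β-glucuronidase measured with 2.5 mM phenolphthalein glucuronic acid in 0.1 M HOAc, 37 °C, 18 h. NaOH stop, A550; inhibitory ratio versus PAF and control.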

[2] = Antioxidant activity in liver microsomes assessed as inhibition of Fe(2+)-Cys system-induced lipid peroxidation preincubated for 15 mins at 37 degC; assay type: functional; details: for inhibition: Microsome
How it was run: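 Sample with liver microsome suspension and 0.2 µM cysteine in 0.1 M PBS pH 7.4, 37 °C, 15 min. Peroxidation started with 50 µM FeSO4 and stopped with 20% TFA. Supernatant heated with 0.67% thiobarbituric acid in boiling water for 10 min, then A532 read. Inhibitory ratio calculated from absorbances.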

| Compound | IC50 [1] [µM] | inhibition [2] | IC50 [2] [µM] |
| --- | --- | --- | --- |
| COc1cc(/C=C/CO)cc(OC)c1OC(=O)/C=C/c1ccccc1 [NEODIFENGPIN] | > 50 | inactive | – |
| COc1cc(CCCO)cc2c1O[C@H](C1=C[C@H](O)[C@H](O)CC1)[C@H]2CO [DIFENGPIOL A] | > 50 | inactive | – |
| COc1cc(O[C@@H]2O[C@H](CO[C@@H]3O[C@@H](C)[C@H](O)[C@@H](O)C3O)[C@@H](O)[C@H](O)[C@H]2O)cc(O)c1OC (single isomer, unassigned) | 7.66 | inactive | – |
| COc1cc([C@H](O)[C@@H](CO)Oc2c(OC)cc(CCCO)cc2OC)ccc1OC(CO)CO | 1.62 | inactive | – |
| C=CCc1cc(OC)c(O[C@@H](CO)[C@H](O)c2cc(OC)c(O)c(OC)c2)c(OC)c1 | 24.4 | – | 42.3 |
| C[C@@H]1O[C@@H](OC[C@H]2O[C@@H](Oc3cc4c(cc3O)OCO4)[C@H](O)[C@@H](O)[C@@H]2O)C(O)[C@H](O)[C@H]1O (single isomer, unassigned) | > 50 | inactive | – |
| C[C@@H]1C(=O)O[C@H]2[C@H](O)[C@@]34[C@H]5C[C@@H](C(C)(C)C)[C@]36[C@@H](OC(=O)[C@@H]6O)O[C@@]4(C(=O)O5)[C@@]12O [GINKOLIDE B] | 2.35 | – | – |
| COc1cc(CCCO)cc2c1O[C@H]([C@]1(O)CC[C@H](OC)[C@@H](O)C1)[C@H]2CO [DIFENGPIOL B] | > 50 | inactive | – |
